Measurements: ChEMBL document CHEMBL4354825, “Design and Synthesis of Basic Selective Estrogen Receptor Degraders for Endocrine Therapy Resistant Breast Cancer” (J Med Chem, 2019)
The source made the active and inactive calls. The calls are words filed in the database; no cut-off is given here.

Key:
Rattus norvegicus = experiment: Induction of uterotrophic activity in Sprague-Dawley rat assessed as increase in uterine weight at 10 mg/kg, po administered for 3 days and measured after 24 hrs of last dosing by hematoxylin eosin staining based imaging analysis; format: functional, organism-based
In short: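 Female Sprague-Dawley rats were dosed from day 19 of age once daily for 3 days: 10 mg/kg p.o. in 2% Tween 80/0.5% methylcellulose. EE2 (0.1 mg/kg p.o., peanut oil) was the positive control. Uteri were excised and weighed 24 h after the last dose; one half was fixed in 4% paraformaldehyde for H&E histology.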

[1] = AUC (0 to infinity) in C57BL/6 mouse at 5 mg/kg, iv measured upto 24 hrs by LC-MS/MS analysis; format: ADME, organism-based; design: dose 5 mg/kg, route intravenous, time infinity; details: in vivo
In short: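 Full PK run by a contract lab. Dosing was 50 mg/kg p.o. in water and 10% SBE-β-CD/PEG-400 (9:1 v/v), and 5 mg/kg i.v. Sampling at 0.25, 0.5, 1, 2, 4, 8 and 24 h (N = 5). Plasma samples were diluted in 50% acetonitrile and quantified by LC-MS/MS against standards serially diluted in 50% acetonitrile. Brain was also sampled after the oral dose.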

- AUC [1]: 778 ng·h/mL
Compound: Cc1cc(F)cc(C)c1C(=O)c1sc2cc(O)ccc2c1Oc1ccc(OC2CN(CCCF)C2)cc1
- Activity (Rattus norvegicus): inactive
